# Experimental data: ChEMBL document CHEMBL1145189, “Synthesis and evaluation of S-acyl-2-thioethyl esters of modified nucleoside 5'-monophosphates as inhibitors of hepatitis C virus RNA replication” (J Med Chem, 2005)
# Values joined by “and” are separate entries in the source; they are usually repeats but may differ in a detail not shown here. Equal entries are not always repeated.
# Legend:
# CHO [1] = assay: Effect of compound (10000 uM) on growth of CHO cells measured as population doublings from the beginning of the experiment as percent of controls after 20 hr of treatment (harvested at 20h of treatment); assay type: functional, Cricetulus griseus
# In short: (§1)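 Exponentially growing CHO (clone WBL) monolayers treated for 20 h without S-9. DMSO stock diluted 100-fold into medium, giving 1% v/v DMSO as vehicle control. Cultures harvested at 20, 30 or 42 h after dosing. Growth expressed as population doublings from start of experiment as a percentage of controls.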
# CHO [2] = assay: Effect of compound (10000 uM) on growth of CHO cells measured as population doublings from the beginning of the experiment as percent of controls after 20 hr of treatment (harvested at 30h of treatment); assay type: functional, Cricetulus griseus; in short: as §1
# CHO [3] = assay: Effect of compound (10000 uM) on growth of CHO cells measured as population doublings from the beginning of the experiment as percent of controls after 20 hr of treatment (harvested at 42h of treatment); assay type: functional, Cricetulus griseus; in short: as §1
# CHO [4] = assay: Percent of CHO cells with chromosomal aberrations were determined at 10000 uM compound after 20 hr of treatment (harvested at 20h of treatment); assay type: functional, Cricetulus griseus
# In short: (§2)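 CHO (clone WBL) monolayers treated for 20 h without S-9, with DMSO stock diluted 100-fold into medium. Harvest at 20, 30 or 42 h after dosing; colcemid added 1–2 h before harvest for metaphase arrest. Cells fixed, and 200 cells scored per point for % aberrant cells. Points not scored where toxicity prevented it. Comparison against concurrent controls.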
# CHO [5] = assay: Percent of CHO cells with chromosomal aberrations were determined at 10000 uM compound after 20 hr of treatment (harvested at 30h of treatment); assay type: functional, Cricetulus griseus; in short: as §2
# CHO [6] = assay: Percent of CHO cells with chromosomal aberrations were determined at 10000 uM compound after 20 hr of treatment (harvested at 42h of treatment); assay type: functional, Cricetulus griseus; in short: as §2
# [7] = Effective concentration against hepatitis C virus RNA replication in a subgenomic bicistronic replicon in HBI10A cells; assay type: functional, cell-based; settings: Homo sapiens
# In short: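 Stable Huh-7-derived HBI10A hepatoma line carrying a subgenomic bicistronic HCV replicon. Compound incubated with cells for 24 h. Relative replicon RNA then quantified by in situ ribonuclease protection assay.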
# [8] = Average intracellular Metabolism was measured in human HBI10A cells after 23 hr of incubation; assay type: functional
# In short: (§3)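 Radiolabeled 5-[³H] compound at 2 µM incubated with Huh-7 (passage 27) or HBI10A (passage 15) cells for 3 or 23 h. Cells extracted and analysed by ion pair reverse-phase HPLC. Triphosphate reported as pmol/million cells, with major metabolic byproducts noted. Averages of at least three separate experiments.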
# Huh-7 [9] = assay: Average intracellular Metabolism was measured in human Huh-7 cells after 3 h of incubation; assay type: functional; in short: as §3
# [10] = Average intracellular Metabolism was measured in human HBI10A cells after 3 h of incubation; assay type: functional; in short: as §3
# Huh-7 [11] = assay: Average intracellular Metabolism was measured in human Huh-7 cells after 23 hr of incubation; assay type: functional; in short: as §3
# CHO [12] = assay: Effect of compound (550 uM) on growth of CHO cells measured as population doublings from the beginning of the experiment as percent of controls after 20 hr of treatment (harvested at 20h of treatment); assay type: functional, Cricetulus griseus; in short: as §1
# CHO [13] = assay: Effect of compound (550 uM) on growth of CHO cells measured as population doublings from the beginning of the experiment as percent of controls after 20 hr of treatment (harvested at 30h of treatment); assay type: functional, Cricetulus griseus; in short: as §1
# CHO [14] = assay: Effect of compound (550 uM) on growth of CHO cells measured as population doublings from the beginning of the experiment as percent of controls after 20 hr of treatment (harvested at 42h of treatment); assay type: functional, Cricetulus griseus; in short: as §1
# CHO [15] = assay: Effect of compound (700 uM) on growth of CHO cells measured as population doublings from the beginning of the experiment as percent of controls after 20 hr of treatment (harvested at 20h of treatment); assay type: functional, Cricetulus griseus; in short: as §1
# CHO [16] = assay: Effect of compound (700 uM) on growth of CHO cells measured as population doublings from the beginning of the experiment as percent of controls after 20 h of treatment (harvested at 30h of treatment); assay type: functional, Cricetulus griseus; in short: as §1
# CHO [17] = assay: Effect of compound (700 uM) on growth of CHO cells measured as population doublings from the beginning of the experiment as percent of controls after 20 hr of treatment (harvested at 42h of treatment); assay type: functional, Cricetulus griseus; in short: as §1
# CHO [18] = assay: Effect of compound (800 uM) on growth of CHO cells measured as population doublings from the beginning of the experiment as percent of controls after 20 hr of treatment (harvested at 20h of treatment); assay type: functional, Cricetulus griseus; in short: as §1
# CHO [19] = assay: Effect of compound (800 uM) on growth of CHO cells measured as population doublings from the beginning of the experiment as percent of controls after 20 hr of treatment (harvested at 30h of treatment); assay type: functional, Cricetulus griseus; in short: as §1
# CHO [20] = assay: Effect of compound (800 uM) on growth of CHO cells measured as population doublings from the beginning of the experiment as percent of controls after 20 hr of treatment (harvested at 42h of treatment); assay type: functional, Cricetulus griseus; in short: as §1
# [21] = Cytotoxic concentration of compound in human HBI10A cells infected with hepatitis C virus in MTS assay; assay type: functional
# In short: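 MTS cytotoxicity run on samples parallel to the replicon assay, at the same time (24 h compound exposure). Cells plated at 2.0 × 10⁴/well and compound added next day at 2× in medium. Incubation at 37 °C, 5% CO₂. MTS reagent added for 1 h, then absorbance read at 490 nm.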
# CHO [22] = assay: Effect of compound (600 uM) on growth of CHO cells measured as population doublings from the beginning of the experiment as percent of controls after 20 hr of treatment (harvested at 20h of treatment); assay type: functional, Cricetulus griseus; in short: as §1
# CHO [23] = assay: Effect of compound (600 uM) on growth of CHO cells measured as population doublings from the beginning of the experiment as percent of controls after 20 hr of treatment (harvested at 30h of treatment); assay type: functional, Cricetulus griseus; in short: as §1
# CHO [24] = assay: Effect of compound (600 uM) on growth of CHO cells measured as population doublings from the beginning of the experiment as percent of controls after 20 hr of treatment (harvested at 42h of treatment); assay type: functional, Cricetulus griseus; in short: as §1
# CHO [25] = assay: Effect of compound (650 uM) on growth of CHO cells measured as population doublings from the beginning of the experiment as percent of controls after 20 hr of treatment (harvested at 20h of treatment); assay type: functional, Cricetulus griseus; in short: as §1
# CHO [26] = assay: Effect of compound (650 uM) on growth of CHO cells measured as population doublings from the beginning of the experiment as percent of controls after 20 hr of treatment (harvested at 30h of treatment); assay type: functional, Cricetulus griseus; in short: as §1
# CHO [27] = assay: Effect of compound (650 uM) on growth of CHO cells measured as population doublings from the beginning of the experiment as percent of controls after 20 hr of treatment (harvested at 42h of treatment); assay type: functional, Cricetulus griseus; in short: as §1
# CHO [28] = assay: Percent of CHO cells with chromosomal aberrations were determined at 550 uM compound after 20 hr of treatment (harvested at 20h of treatment); assay type: functional, Cricetulus griseus; in short: as §2
# CHO [29] = assay: Percent of CHO cells with chromosomal aberrations were determined at 550 uM compound after 20 hr of treatment (harvested at 30h of treatment); assay type: functional, Cricetulus griseus; in short: as §2
# CHO [30] = assay: Percent of CHO cells with chromosomal aberrations were determined at 600 uM compound after 20 hr of treatment (harvested at 20h of treatment); assay type: functional, Cricetulus griseus; in short: as §2
# CHO [31] = assay: Percent of CHO cells with chromosomal aberrations were determined at 600 uM compound after 20 hr of treatment (harvested at 30h of treatment); assay type: functional, Cricetulus griseus; in short: as §2
# CHO [32] = assay: Percent of CHO cells with chromosomal aberrations were determined at 600 uM compound after 20 hr of treatment (harvested at 42h of treatment); assay type: functional, Cricetulus griseus; in short: as §2
# CHO [33] = assay: Percent of CHO cells with chromosomal aberrations were determined at 650 uM compound after 20 hr of treatment (harvested at 30h of treatment); assay type: functional, Cricetulus griseus; in short: as §2
# CHO [34] = assay: Percent of CHO cells with chromosomal aberrations were determined at 700 uM compound after 20 hr of treatment (harvested at 42h of treatment); assay type: functional, Cricetulus griseus; in short: as §2
# CHO [35] = assay: Percent of CHO cells with chromosomal aberrations were determined at 650 uM compound after 20 hr of treatment (harvested at 20h of treatment); Not scored because of toxicity; assay type: functional, cell-based; settings: Cricetulus griseus; in short: as §2
# CHO [36] = assay: Percent of CHO cells with chromosomal aberrations were determined at 700 uM compound after 20 hr of treatment (harvested at 20h of treatment); Not scored because of toxicity; assay type: functional, cell-based; settings: Cricetulus griseus; in short: as §2
# CHO [37] = assay: Percent of CHO cells with chromosomal aberrations were determined at 700 uM compound after 20 h of treatment (harvested at 30h of treatment); Not scored because of toxicity; assay type: functional, cell-based; settings: Cricetulus griseus; in short: as §2
# CHO [38] = assay: Percent of CHO cells with chromosomal aberrations were determined at 800 uM compound after 20 hr of treatment (harvested at 20h of treatment); Not scored because of toxicity; assay type: functional, cell-based; settings: Cricetulus griseus; in short: as §2
# CHO [39] = assay: Percent of CHO cells with chromosomal aberrations were determined at 800 uM compound after 20 hr of treatment (harvested at 30h of treatment); Not scored because of toxicity; assay type: functional, cell-based; settings: Cricetulus griseus; in short: as §2
# CHO [40] = assay: Percent of CHO cells with chromosomal aberrations were determined at 800 uM compound after 20 hr of treatment (harvested at 42h of treatment); Not scored because of toxicity; assay type: functional, cell-based; settings: Cricetulus griseus; in short: as §2
# [41] = Inhibitory concentration against hepatitis C virus NS5B-mediated RNA synthesis in HBI10A cells; assay type: functional, cell-based; settings: Homo sapiens
structure (smiles),measurement,setting,value
Nc1ccn([C@H]2CC[C@@H](CO)O2)c(=O)n1 [ZALCITABINE],Growth,CHO [1],65%
same,Growth,CHO [2],101%
same,Growth,CHO [3],105%
same,Aberrant cells,CHO [4],9.5%
same,Aberrant cells,CHO [5],8%
same,Aberrant cells,CHO [6],3%
CO[C@@H]1[C@H](O)[C@@H](COP(=O)(OCCSC(=O)C(C)(C)C)OCCSC(=O)C(C)(C)C)O[C@H]1n1ccc(N)nc1=O,EC50,[7],3 µM
same,Activity,[8],5.8 pmol/million cells
same,Activity,Huh-7 [9],7.02 pmol/million cells
same,Activity,[10],15.9 pmol/million cells
same,Activity,Huh-7 [11],1.88 pmol/million cells
same,Growth,CHO [12],59%
same,Growth,CHO [13],82%
same,Growth,CHO [14],95%
same,Growth,CHO [15],21%
same,Growth,CHO [16],6%
same,Growth,CHO [17],47%
same,Growth,CHO [18],6%
same,Growth,CHO [19],0%
same,Growth,CHO [20],0%
same,CC50,[21],> 100 µM
same,Growth,CHO [22],51%
same,Growth,CHO [23],57%
same,Growth,CHO [24],88%
same,Growth,CHO [25],27%
same,Growth,CHO [26],46%
same,Growth,CHO [27],90%
same,Aberrant cells,CHO [28],0%
same,Aberrant cells,CHO [29],3.5%
same,Aberrant cells,CHO [30],2%
same,Aberrant cells,CHO [31],1.5%
same,Aberrant cells,CHO [32],1.5%
same,Aberrant cells,CHO [33],4.5% and 3%
same,Aberrant cells,CHO [34],3.5%
same,Aberrant cells,CHO [35],Not scored
same,Aberrant cells,CHO [36],Not scored
same,Aberrant cells,CHO [37],Not scored
same,Aberrant cells,CHO [38],Not scored
same,Aberrant cells,CHO [39],Not scored
same,Aberrant cells,CHO [40],Not scored
Nc1ccn([C@@H]2O[C@H](CO)C[C@H]2O)c(=O)n1,IC50,[41],1.2 µM
same,EC50,[7],25 µM
same,CC50,[21],> 50 µM
